Screening results (PubChem BioAssay)
Shown are actives, neighbours in structure and some others; about 2.4% of the full set was active somewhere.
DNMT1 block = blocks human DNA methyltransferase DNMT1; actives 0.83% (n = 360,000); inhibition (reported as % activation of signal), % at 10 µM; DNMT1 molecular beacon, Hinp1I cleavage, fluorescence; AID 588458; in the data active means inhibition above about 50%
STEP inh = inhibitors of human striatal-enriched phosphatase STEP | AID 588621 | actives 0.25% (n = 360,000) | recombinant STEP, OMFP fluorogenic substrate, fluorescence | inhibition, % at 20 µM;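 active means inhibition at 20 µM, scaled per plate between control wells, above about 37%, limit read from the data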;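 further: 0% = DMSO with enzyme and substrate and 100% = substrate only without enzyme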
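material = STEP tyrosine phosphatase | reagent = fluorogenic phosphatase substrate OMFP at 25 µM final | doses = single compound dose of 20 µM, 1% DMSO final | schedule = 20 min reaction, room temperature, in the dark | measured by = fluorescence, 480/540 nm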
Scp1 inh = inhibitors of human Scp-1 phosphatase. Q9GZU7. Recombinant Scp1, phosphopeptide, malachite green phosphate absorbance. AID 493091. actives 0.88% (n = 340,000). inhibition, % at 20 µM;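 active means inhibition above about 50% at 20 µM, limit read from the data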;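 further: plate controls were DMSO wells with enzyme for no effect and wells lacking enzyme for full effect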
Target sequence (Q9GZU7 76-261 limits assumed): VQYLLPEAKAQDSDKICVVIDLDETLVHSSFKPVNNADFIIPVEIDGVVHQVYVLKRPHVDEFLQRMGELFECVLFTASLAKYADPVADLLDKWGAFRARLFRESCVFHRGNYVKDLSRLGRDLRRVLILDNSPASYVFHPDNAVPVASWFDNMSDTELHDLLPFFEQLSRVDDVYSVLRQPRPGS
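System: truncated SCP-1 phosphatase (76-261aa); medium: Tris acetate buffer pH 5.5 with MgCl2 and Tween-20; incubation: 45 min room-temperature reaction, 5 min colour, 30 min stabiliser; compound: single 20 µM dose, 1% DMSO; reagent: Phosphorylated 17-residue peptide substrate; read-out: % inhibition at 20 µM; technique: colorimetric free-phosphate detection, absorbance 630 nm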
NadD block = NadD (S. aureus) enzyme inhibition; purified NadD enzyme, colorimetric absorbance read-out; inhibition, % at 20 µM; actives 0.78% (n = 360,000); AID 602399; in the data active means inhibition above about 26%
LMPTP block = blocks human LMPTP phosphatase. recombinant LMPTP-A, OMFP fluorogenic substrate, fluorescence intensity. inhibition, % at 20 µM. actives 0.22% (n = 360,000). AID 651560;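 active means compounds that cut the enzyme signal by at least half of the control window in the single-dose screen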;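 further: plate controls were DMSO wells with enzyme plus substrate for no effect and substrate without enzyme for full effect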
Target sequence (P24666 whole entry, looked up): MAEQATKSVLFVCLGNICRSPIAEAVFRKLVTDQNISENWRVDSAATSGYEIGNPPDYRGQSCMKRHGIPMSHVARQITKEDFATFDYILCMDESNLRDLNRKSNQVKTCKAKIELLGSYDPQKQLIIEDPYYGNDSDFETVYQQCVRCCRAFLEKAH
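Test system: LMPTP-A phosphatase enzyme. Amount: LMPTP-A at 0.625 nM final in the reaction. Reagent: OMFP substrate, 400 µM final. Times: 50 min at room temperature. Signal: endpoint fluorescence intensity from OMFP dephosphorylation. Read-out basis: % inhibition. Benchmarks: no-enzyme and uninhibited controls.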
SUMO1 PPI mod = SUMO1-SIM interaction modulation | inhibition, % at 20 µM | AID 602429 | SUMO1 binding to a labelled peptide, TR-FRET, 1 h | actives 0.33% (n = 360,000); in the data active means inhibition above about 37%
Target sequence (P63165 whole entry, looked up): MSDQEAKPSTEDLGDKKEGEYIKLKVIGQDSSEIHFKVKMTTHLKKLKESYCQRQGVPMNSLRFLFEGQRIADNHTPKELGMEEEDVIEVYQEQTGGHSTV
Beacon interf DR = counter-screen for DNMT1 inhibitors: spectral interference, dose response. shares compounds with DNMT1 block. 200 tested, under 10 active. IC50, µM. molecular beacon fluorescence; call rule not given here
DNMT1 inh conf = confirmation of human DNMT1 inhibitors; inhibition, % at 10 µM; shares compounds with DNMT1 block; actives 8% (n = 2,300); AID 602385; DNMT1 molecular beacon HinP1I cleavage, fluorescence;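 active means average inhibition of at least 30% in the single-concentration confirmation test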
Beacon interf = counter-screen for DNMT1 inhibitors: spectral interference. shares compounds with DNMT1 block. DNMT1 molecular beacon spectral interference counterscreen, fluorescence 485/520. activation (fluorescence interference), % at 10 µM. actives 1% (n = 2,300). AID 602387;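 active means activation of at least 30% at 10 µM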;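 further: DNMT1 catalytic domain with a HinP1I cleavage step and a FAM/dabcyl DNA beacon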
NadD conf = confirmation of Staphylococcus aureus NadD inhibitors; inhibition, % at 20 µM; actives 13% (n = 2,000); AID 624309; shares compounds with NadD block; purified S. aureus NadD, colorimetric enzyme assay; in the data active means inhibition mostly above about 42%, no sharp cut-off; inactive means mostly below about 42%
Starred values were filed as active, the others as inactive; . = no result shown.

SMILES | DNMT1 block | STEP inh | Scp1 inh | NadD block | LMPTP block | SUMO1 PPI mod | DNMT1 inh conf | Beacon interf | NadD conf | others
Cc1cccn2c(=O)c3cc(C(N)=S)c(=N)n(CCCOC(C)C)c3nc12 | 62* | 6 | -2 | 52* | 22 | -9 | 4 | 0 | 2
N=c1c(S(=O)(=O)c2ccc(Br)cc2)cc2c(=O)n3ccccc3nc2n1Cc1ccco1 | 86* | 16 | 23 | 49* | 40 | 12 | 5 | 0 | 12
COc1cccc(C2c3c(-c4cc(Cl)c(C)cc4O)n[nH]c3C(=O)N2Cc2cccnc2)c1 (stereo unspecified) | 98* | 1 | 3 | 47* | 8 | 2 | 2 | 4 | 43*
CCCc1nc2ccccc2c(C(=O)OC(C)C(=O)NCc2ccc3c(c2)OCO3)c1CC (stereo unspecified) | -7 | 1 | 1 | 2 | 4 | 2 | . | . | .
CCOc1ccc(C(=O)Nc2ccc(N3CCCC3)cc2)cc1 | 80* | 0 | -3 | 35* | 5 | -9 | 7 | 0 | -4
Cc1ccc(OCc2cnc(Cl)s2)c(C)c1 | 0 | 2 | -14 | -10 | 3 | 4 | . | . | .
NC(=O)CN1CCN(S(=O)(=O)c2ccc(Br)cc2)CC1 | -1 | -1 | 2 | -1 | -1 | -2 | . | . | .
COc1cc2c(cc1[N+](=O)[O-])-c1ccc([N+](=O)[O-])cc1C2 | -12 | 3 | . | 10 | 1 | -75 | . | . | .
CC1=C(C(=O)OC(C)C)C(c2ccc(Cl)cc2)n2c(sc(=Cc3ccc(OCC(=O)O)cc3)c2=O)=N1 (stereo unspecified) | 104* | 87* | . | 30* | 88* | 106* | 105* | -1 | 14 | Beacon interf DR=>99
O=C1c2ccccc2C(=O)N1CCc1c(-c2[nH]c3ccccc3c2CCN2C(=O)c3ccccc3C2=O)[nH]c2ccccc12 | 56* | 3 | -4 | 31* | -2 | 3 | 3 | 1 | 3
COCc1cccc(-c2csc(C(C)(O)c3cccc(F)c3)n2)c1 (stereo unspecified) | 6 | -3 | . | -8 | -1 | -5 | . | . | .
COC(=O)C1=C(O)/C(=C\c2ccc(CNC(=O)C(=O)Nc3ccc(C)cc3)o2)N=C1C | 96* | 5 | -7 | 32* | 16 | 20 | 4 | 4 | 8
COC(=O)C1=C(O)/C(=C\c2ccc(CNC(=O)C(=O)Nc3ccc(C)c(C)c3)o2)N=C1C | 86* | 4 | -1 | 34* | 8 | 11 | 6 | 11 | 7
COc1ccc2c(C)c(CCC(=O)NCCCN3CCCC3=O)c(=O)oc2c1C | -3 | -3 | 4 | -3 | -2 | 1 | . | . | .
C/C=C/COC(=O)c1[nH]c2c(c1C)C(=O)CC(c1ccc(N(C)C)cc1)C2 (stereo unspecified) | 1 | -1 | 0 | 15 | 4 | 4 | . | . | .
CN1/C(=C\C(=O)C[n+]2ccc3ccccc3c2)C(C)(C)c2ccccc21 | -3 | -1 | -2 | -3 | 1 | -16 | . | . | .
C=C(C)CN=CC1(C)CCC(C)=CO1 (stereo unspecified) | -3 | -1 | -10 | -5 | 0 | 3 | . | . | .
O=C(Nc1ccc(-n2nncc2-c2ccco2)cc1)c1cccc(F)c1 | -6 | -2 | -2 | -2 | 0 | -2 | . | . | .
COc1ccc2c3c(cccc13)N(C)N=C2C | 93* | 2 | -2 | 52* | 41 | 10 | -4 | -7 | 9
CCOC(=O)c1[nH]c(C)c(CC(C)C)c1C | 1 | -3 | -5 | -5 | 1 | 2 | . | . | .
COc1ccc(NC(=O)c2ccc3c(c2)NC(=O)CS3)cc1S(=O)(=O)Nc1ccc(Br)cc1 | -2 | 3 | -4 | 0 | 1 | 16 | . | . | .
Cc1ccc(Cn2c(=N)c(C(=O)NCc3ccco3)cc3c(=O)n4ccccc4nc32)cc1 | 82* | 5 | 33 | 43* | 59* | -5 | 3 | -5 | 39
CCOc1ccc(/C=C/C(=O)c2cc(Br)ccc(=O)c2O)cc1 | 68* | 5 | -4 | 32* | 12 | 0 | 10 | 4 | 15
O=C(/C=C/c1ccco1)c1ccc(NC(=O)C23CC4CC(CC(C4)C2)C3)cc1 | 72* | 3 | 24 | 33* | 1 | 1 | 3 | 0 | 11
Cc1ccc2oc(=O)c3cc(C(=O)NCCCN4CCCCCC4)sc3c2c1 | 67* | 7 | 3 | 37* | 28 | 13 | 6 | -2 | -8
SMILES | DNMT1 block | STEP inh | Scp1 inh | NadD block | LMPTP block | SUMO1 PPI mod | DNMT1 inh conf | Beacon interf | NadD conf | others
CC1CCCCC1NC(=O)COC(=O)c1c2c(nc3ccccc13)/C(=C/c1ccco1)CC2 (stereo unspecified) | 95* | 5 | 68* | 85* | 39 | 28 | 3 | -7 | 42
Cc1ccc(C(=O)N/N=C/c2cccc(OC(=O)/C=C/c3ccco3)c2)cn1 | 23 | 2 | 26 | -1 | 1 | -7 | . | . | .
CCNc1ccc(Br)cc(C(=O)/C=C/c2ccccc2Cl)c1=O | 77* | 9 | -10 | 34* | 26 | 19 | 8 | 8 | 18
c1ccc(SCc2nc3ccccc3[nH]2)nc1 | 8 | -2 | 1 | -2 | 0 | 0 | . | . | .
COc1ccc(C(=O)Nc2ccc(N3CCCC3)cc2)cc1 | 86* | 5 | -9 | 40* | 40 | 5 | 4 | 1 | 0
COc1ccccc1/C=C/C=c1\sc2nc(=O)c(Cc3ccccc3)nn2c1=O | 93* | 5 | 3 | 37* | 11 | 15 | 11 | -1 | 19
O=C(Nc1ccccc1)N1CCCC2CCCCC21 (stereo unspecified) | -2 | -5 | 1 | 0 | -2 | -5 | . | . | .
O=C(CSc1nc2scc(-c3ccco3)c2c(=O)n1-c1ccccc1)NCC1CCCO1 (stereo unspecified) | 93* | 11 | -5 | 30* | 25 | 11 | 0 | -3 | 37
O=C(Nc1cccc(S(=O)(=O)NC2=NCCC2)c1)c1cc(-c2ccco2)nc2ccccc12 | 99* | 6 | 90* | 68* | 61* | 23 | 56* | -2 | 78* | Beacon interf DR=>99
